{"source": "paper PMC3201796", "about": "(Cell host & microbe, 2011)", "key": {"HIV-1 RT": {"molecular_target": "HIV-1 RT (Human immunodeficiency virus type 1 group M subtype B, UniProt P03366)", "assay": "HIV-1 reverse transcriptase assay", "type": "biochemical", "conditions": "competing dATP (3.2 μM); activated calf thymus DNA", "method_in_brief": "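Reaction mix: Tris-HCl pH 7.5, DTT, MgCl2, BSA, activated calf thymus DNA, unlabelled dCTP, dTTP and dGTP, and [3H]dATP (3.2 µM) with diphosphate test compound at various concentrations. Started with recombinant HIV-1 RT and run 30 min at 37 °C. Stopped with ice-cold 5% TCA/pyrophosphate; acid-insoluble DNA caught on glass-fibre filters and counted by liquid scintillation.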"}, "HSV-1 DNA polymerase": {"molecular_target": "HSV-1 DNA polymerase (Human herpesvirus 1, UniProt P04293)", "sequence (P04293 whole entry)": "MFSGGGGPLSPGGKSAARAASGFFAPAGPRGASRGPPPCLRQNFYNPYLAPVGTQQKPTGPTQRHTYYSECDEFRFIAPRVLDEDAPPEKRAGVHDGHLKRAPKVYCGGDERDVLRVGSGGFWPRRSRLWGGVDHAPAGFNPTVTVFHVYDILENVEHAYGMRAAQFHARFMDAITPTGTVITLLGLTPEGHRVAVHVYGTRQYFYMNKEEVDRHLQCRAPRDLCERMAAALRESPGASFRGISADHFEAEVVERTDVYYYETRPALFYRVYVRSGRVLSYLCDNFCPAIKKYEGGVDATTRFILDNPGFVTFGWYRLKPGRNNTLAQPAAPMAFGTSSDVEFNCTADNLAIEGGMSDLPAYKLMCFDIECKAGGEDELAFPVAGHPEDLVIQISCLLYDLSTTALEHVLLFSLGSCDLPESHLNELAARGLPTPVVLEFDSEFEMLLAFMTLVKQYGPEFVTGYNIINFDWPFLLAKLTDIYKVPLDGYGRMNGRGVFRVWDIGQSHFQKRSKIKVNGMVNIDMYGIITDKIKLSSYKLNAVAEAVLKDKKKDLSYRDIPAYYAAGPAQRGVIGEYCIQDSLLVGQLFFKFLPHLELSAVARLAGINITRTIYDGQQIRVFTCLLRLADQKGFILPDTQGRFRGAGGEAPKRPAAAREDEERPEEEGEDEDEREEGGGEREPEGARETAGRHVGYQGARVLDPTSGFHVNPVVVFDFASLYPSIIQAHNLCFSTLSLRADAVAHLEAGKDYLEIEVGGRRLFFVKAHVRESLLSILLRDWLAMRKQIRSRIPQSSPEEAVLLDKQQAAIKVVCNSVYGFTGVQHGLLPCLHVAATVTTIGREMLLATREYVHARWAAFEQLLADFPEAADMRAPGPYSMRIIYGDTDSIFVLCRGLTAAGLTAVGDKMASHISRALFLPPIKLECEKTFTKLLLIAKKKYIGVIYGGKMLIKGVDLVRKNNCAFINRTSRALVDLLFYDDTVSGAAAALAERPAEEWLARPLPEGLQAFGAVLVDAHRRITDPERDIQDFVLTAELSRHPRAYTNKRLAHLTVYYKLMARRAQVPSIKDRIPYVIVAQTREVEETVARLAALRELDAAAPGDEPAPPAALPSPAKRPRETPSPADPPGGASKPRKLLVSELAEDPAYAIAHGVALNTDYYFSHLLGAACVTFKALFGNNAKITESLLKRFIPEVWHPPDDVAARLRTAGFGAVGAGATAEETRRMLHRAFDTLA", "assay": "HSV-1 DNA polymerase assay", "type": "biochemical", "method_in_brief": "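Recombinant HSV-1 DNA polymerase; 40 µl reactions with a Tris.HCl pH 7.5/DTT/MgCl₂ premix, BSA and activated calf thymus DNA. One radiolabelled dNTP was the competing substrate: [³H]dATP (3.2 µM), [³H]dGTP (2.8 µM), [³H]dTTP (1 µM) or [³H]dCTP (2.5 µM); unlabelled others present. Tenofovir-diphosphate added from 200, 20, 2, 0.2 µM solutions. 60 min at 37°C; stopped with ice-cold TCA/pyrophosphate; acid-insoluble DNA collected on glass-fibre filters.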"}, "HIV-1": {"system": "HIV-1", "conditions": "lymphoid and cervico-vaginal tissues; ref Lisco et al., 2008; cited from earlier work"}, "Cytostatic activity [1]": {"assay": "Cytostatic activity", "type": "cell-based", "conditions": "human, PHKs, non-infected"}, "Cytostatic activity [2]": {"assay": "Cytostatic activity", "type": "cell-based", "conditions": "human, HEL cells, non-infected"}, "PHKs": {"system": "PHKs", "assay": "Cytotoxicity by cell morphology", "type": "cell-based, human", "conditions": "non-infected", "method_in_brief": "(§1)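 Run in non-infected cultures in parallel with the antiviral assay. Cells exposed to test compound and examined microscopically at day 3. MCC is the lowest concentration giving a detectable change in cell morphology.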"}, "HEL cells": {"system": "HEL cells", "assay": "Cytotoxicity by cell morphology", "type": "cell-based, human", "conditions": "HEL, non-infected, cell morphology", "method_in_brief": "as §1"}, "HSV-2 [3]": {"system": "HSV-2", "type": "cell-based", "conditions": "day 6, M/M"}, "HSV-2 [4]": {"system": "HSV-2", "type": "cell-based", "conditions": "M/M"}, "HSV-2 [5]": {"system": "HSV-2", "assay": "HSV-2-infected athymic nude mice", "type": "in vivo", "conditions": "1% gel, topical", "method_in_brief": "(§2)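 Female NMRI athymic nude or hairless mice (~20 g, ~4 weeks; groups of five) scarified over ~1 cm² lumbosacral area with HSV-1 KOS (5×10^3 PFU) or HSV-2 G (5×10^2). Test compound 1% in 100% DMSO or CAPRISA 004-type gel, topical twice daily for 5 days from 1-2 h post-infection; same vehicle without drug as placebo. Lesions and mortality recorded over one month; Kaplan-Meier survival, log-rank test.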"}, "HSV-1": {"system": "HSV-1", "assay": "HSV-1-infected athymic nude mice", "type": "in vivo", "conditions": "1% gel, topical", "method_in_brief": "as §2"}, "HSV-2 [6]": {"system": "HSV-2", "assay": "HSV-2 cytopathicity in primary monocyte/macrophage cultures", "type": "cell-based", "conditions": "for Cytopathicity (CPE) (%): day 6, M/M"}, "HSV-2G, HSV-2MS": {"system": "HSV-2G, HSV-2MS", "assay": "Human tonsillar tissue ex vivo infected with HSV-2", "type": "cell-based", "conditions": "data not shown"}, "HSV-2 [7]": {"system": "HSV-2", "conditions": "daily oral, co-formulation with FTC; ref Lama et al., 18th CROI 2011, # 1002; cited from earlier work"}}, "note": "Where a name gives a salt, the structure may show the parent alone. Read-outs that look alike come from different tables or passages of the source.", "data": [{"smiles": "CC(Cn1cnc2c(N)ncnc21)OCP(=O)(O)OP(=O)(O)OP(=O)(O)O", "note": "(stereo in doubt) [Tenofovir-diphosphate, Tenofovir diphosphate]", "values": [{"measurement": "IC50 HIV-1 RT", "setting": "HIV-1 RT", "value": 1.3, "unit": "µg/mL"}, {"measurement": "IC50 herpesvirus DNA polymerase", "setting": "HSV-1 DNA polymerase; competing dATP (3.2 μM)", "value": "0.38 ± 0.03", "unit": "µg/mL"}, {"measurement": "IC50 herpesvirus DNA polymerase", "setting": "HSV-1 DNA polymerase; competing dCTP (2.5 μM)", "value": "25 ± 1.8", "unit": "µg/mL"}, {"measurement": "IC50 herpesvirus DNA polymerase", "setting": "HSV-1 DNA polymerase; competing dGTP (2.8 μM)", "value": "7.1 ± 5", "unit": "µg/mL"}, {"measurement": "IC50 herpesvirus DNA polymerase", "setting": "HSV-1 DNA polymerase; competing dTTP (1 μM)", "value": "8.5 ± 3.8", "unit": "µg/mL"}]}, {"smiles": "Nc1nc2c(ncn2COCCO)c(=O)[nH]1", "note": "[Acyclovir, 9-(2-hydroxyethoxy-methyl)guanine]", "values": [{"measurement": "inhibition of HIV-1 in herpesvirus-coinfected tissues", "setting": "HIV-1", "value": "efficiently inhibits HIV-1"}, {"measurement": "CC50 at 3 days", "setting": "Cytostatic activity [1]", "value": 132, "unit": "µg/mL"}, {"measurement": "CC50 at 3 days", "setting": "Cytostatic activity [2]", "value": "166 ± 17", "unit": "µg/mL"}, {"measurement": "Cell toxicity MCC (minimum cytotoxic concentration)", "setting": "PHKs", "value": ">50", "unit": "µg/mL"}, {"measurement": "Cell toxicity MCC (minimum cytotoxic concentration)", "setting": "HEL cells", "value": ">100", "unit": "µg/mL"}]}, {"smiles": "Nc1ncnc2c1ncn2CCOCP(=O)(O)O", "note": "[Adefovir, 9-[2-(phosphonylmethoxyethyl)adenine]]", "values": [{"measurement": "Virus production (PFU/ml)", "setting": "HSV-2 [3]; 0.2 μg/ml", "value": "9.9×10^3 PFU/ml"}, {"measurement": "Virus production (PFU/ml)", "setting": "HSV-2 [3]; 1 μg/ml", "value": "2.5×10^2 PFU/ml"}, {"measurement": "Virus production (PFU/ml)", "setting": "HSV-2 [3]; 5 μg/ml", "value": "No virus"}, {"measurement": "Virus production (PFU/ml)", "setting": "HSV-2 [3]; 20 μg/ml", "value": "No virus"}, {"measurement": "Virus production (PFU/ml)", "setting": "HSV-2 [3]; 100 μg/ml", "value": "No virus"}, {"measurement": "Virus production (PFU/ml)", "setting": "HSV-2 [3]; 500 μg/ml", "value": "No virus"}, {"measurement": "CC50 at 3 days", "setting": "Cytostatic activity [1]", "value": "17 ± 6", "unit": "µg/mL"}, {"measurement": "Virus production (TCID50/ml)", "setting": "HSV-2 [4]; 0.04 μg/ml, day 6", "value": "1×10^5 TCID50/ml"}, {"measurement": "Virus production (TCID50/ml)", "setting": "HSV-2 [4]; 0.2 μg/ml, day 6", "value": "6×10^4 TCID50/ml"}, {"measurement": "Virus production (TCID50/ml)", "setting": "HSV-2 [4]; 1 μg/ml, day 6", "value": "8×10^2 TCID50/ml"}, {"measurement": "Virus production (TCID50/ml)", "setting": "HSV-2 [4]; 5 μg/ml, day 6", "value": "No virus"}, {"measurement": "Virus production (TCID50/ml)", "setting": "HSV-2 [4]; 20 μg/ml, day 6", "value": "No virus"}, {"measurement": "Virus production (TCID50/ml)", "setting": "HSV-2 [4]; 100 μg/ml, day 6", "value": "No virus"}, {"measurement": "Virus production (TCID50/ml)", "setting": "HSV-2 [4]; 500 μg/ml, day 6 post infection", "value": "No virus"}, {"measurement": "performance in 1% gel-treated mice compared with tenofovir", "setting": "HSV-2 [5]", "value": "virtually not superior to tenofovir against HSV-2"}, {"measurement": "CC50 at 3 days", "setting": "Cytostatic activity [2]", "value": "100 ± 57", "unit": "µg/mL"}, {"measurement": "performance in 1% gel-treated mice, HSV-1 vs HSV-2", "setting": "HSV-1", "value": "performed markedly better against HSV-1 than HSV-2"}, {"measurement": "Cell toxicity MCC (minimum cytotoxic concentration)", "setting": "PHKs", "value": ">50", "unit": "µg/mL"}, {"measurement": "Cell toxicity MCC (minimum cytotoxic concentration)", "setting": "HEL cells", "value": ">100", "unit": "µg/mL"}, {"measurement": "Cytopathicity (CPE) (%)", "setting": "HSV-2 [6]; 0.2 μg/ml", "value": 5, "unit": "%"}, {"measurement": "Cytopathicity (CPE) (%)", "setting": "HSV-2 [6]; 1 μg/ml", "value": "None"}, {"measurement": "CPE suppression in M/M", "setting": "HSV-2 [6]; 5 μg/ml", "value": "full CPE suppression"}, {"measurement": "Cytopathicity (CPE) (%)", "setting": "HSV-2 [6]; 5 μg/ml", "value": "None"}, {"measurement": "Cytopathicity (CPE) (%)", "setting": "HSV-2 [6]; 20 μg/ml", "value": "None"}, {"measurement": "Cytopathicity (CPE) (%)", "setting": "HSV-2 [6]; 100 μg/ml", "value": "None"}, {"measurement": "Cytopathicity (CPE) (%)", "setting": "HSV-2 [6]; 500 μg/ml", "value": "None"}]}, {"smiles": "Nc1ccn(C[C@@H](CO)OCP(=O)(O)O)c(=O)n1", "note": "[Cidofovir, (S)-1-(3-hydroxy-2-phosphonylmethoxypropyl)cytosine]", "values": [{"measurement": "CC50 at 3 days", "setting": "Cytostatic activity [1]", "value": "34 ± 20", "unit": "µg/mL"}, {"measurement": "CC50 at 3 days", "setting": "Cytostatic activity [2]", "value": "82 ± 57", "unit": "µg/mL"}, {"measurement": "Cell toxicity MCC (minimum cytotoxic concentration)", "setting": "PHKs", "value": ">50", "unit": "µg/mL"}, {"measurement": "Cell toxicity MCC (minimum cytotoxic concentration)", "setting": "HEL cells", "value": ">100", "unit": "µg/mL"}]}, {"smiles": "Nc1ccn([C@@H]2CS[C@H](CO)O2)c(=O)n1", "note": "[lamivudine]", "values": [{"measurement": "effect on HSV-2G replication", "setting": "HSV-2G, HSV-2MS", "value": "no effect"}]}, {"smiles": "CC(C)OC(=O)OCOP(=O)(CO[C@H](C)Cn1cnc2c(N)ncnc21)OCOC(=O)OC(C)C", "note": "[tenofovir DF, tenofovir disoproxil fumarate]", "values": [{"measurement": "effect on HSV-2 acquisition", "setting": "HSV-2 [7]", "value": "did not reduce HSV-2 acquisition"}]}]}
